# pIC50: −log10 of the molar value.
# Experiments:
# Artemia salina = assay: Cytotoxicity against Artemia salina assessed as induction of shrimp mortality incubated for 24 hrs; type: functional; settings: for LC50: read-out: LD50 (the source's name)
# MDA-MB-231 = assay: Antiproliferative activity against human MDA-MB-231 cells assessed as inhibition of cell proliferation incubated for 72 hrs by SRB assay; type: functional, cell-based; settings: MDA-MB-231, 72 h
# Summary of the method: (§1)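 Seeded at 1 × 10^4 cells/well (MCF-7: EMEM + 10% FBS; MDA-MB-231: EMEM + 10% NuSerum; NIH3T3: DMEM + 5% NuSerum + 1% antibiotics). Exposed to 1.25–40 μM final (DMSO stock diluted in water) for 72 h at 37 °C, 5% CO2. Day-0 plate used. Fixed with TCA (10% final, 4 °C, 1 h), stained with 0.4% SRB, dye dissolved in 10 mM Tris. IC50 derived. Podophyllotoxin and 0.5% DMSO as controls.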
# MCF7 = assay: Antiproliferative activity against human MCF7 cells assessed as inhibition of cell proliferation incubated for 72 hrs by SRB assay; type: functional, cell-based; settings: MCF7, 72 h; summary of the method: as §1
# [1] = Antiproliferative activity against mouse NIH/3T3 cells assessed as inhibition of cell proliferation incubated for 72 hrs by SRB assay; type: cell-based; settings: NIH3T3, 72 h; summary of the method: as §1
SMILES,Activity (Artemia salina),LC50 (Artemia salina) [µM],pIC50 (MDA-MB-231),pIC50 (MCF7),pIC50 [1]
COc1c(C)c(O)c2c(=O)c(-c3ccc(O)cc3)coc2c1C,Dose-dependent effect,20.2,5.15,< 4.40,< 4.40
COc1cc([C@@H]2c3cc4c(cc3[C@H](O)[C@H]3COC(=O)[C@H]23)OCO4)cc(OC)c1OC [PODOFILOX],,,7.10,,7.08
COc1c(C)c(O)c2c(=O)cc(-c3ccc(O)cc3)oc2c1C [SIDEROXYLIN],Dose-dependent effect,80.1,4.43,4.83,< 4.40
